According to ChEMBL document CHEMBL4732230, “Design, synthesis, and biological evaluation of 4-benzoylamino-1H-pyrazole-3-carboxamide derivatives as potent CDK2 inhibitors” (Eur J Med Chem, 2021):
Active and inactive are the calls of the source. The calls are words filed in the database; no cut-off is given here.

Experiments:
A2058 [1] = assay: Induction of apoptosis in human A2058 cells assessed as early apoptotic cells at 0.2 uM measured after 48 hrs by Annexin V-FITC/propidium iodide staining based flow cytometry (reference value: 3.13 %); type: functional
A2058 [2] = assay: Induction of apoptosis in human A2058 cells assessed as viable cells at 0.2 uM measured after 48 hrs by Annexin V-FITC/propidium iodide staining based flow cytometry (reference value: 94.6 %); type: functional; conditions: read-out: Activity
A2058 [3] = assay: Induction of apoptosis in human A2058 cells assessed as late apoptotic cells at 0.4 uM measured after 48 hrs by Annexin V-FITC/propidium iodide staining based flow cytometry (reference value: 1.85 %); type: functional
[4] = biological target: Cyclin-dependent kinase 2 (Homo sapiens) (UniProt P24941); assay: Inhibition of CDK2 in human MV4-11 cells assessed as reduction in Rb phosphorylation at Ser807/811 after 24 to 48 hrs by immunoblot analysis; type: cell-based; conditions: dose 0.375-6 µM, time lower […], time upper 48.0 hrs
Procedure, shortened: (§1)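 MV4-11 cells treated with compound for 24 h or 48 h. Lysates were separated on 8% or 10% SDS-PAGE and transferred to nitrocellulose. Membranes were immunoblotted for phospho-Rb Ser780, phospho-Rb Ser807/811 and total Rb, with β-actin as loading control. Detection used HRP secondary at 1:10,000 and ECL.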

A2058 [5] = assay: Induction of cell cycle arrest in human A2058 cells assessed as accumulation at S phase at 0.2 uM after 24 hrs by propidium iodide/RNase staining based flow cytometric analysis (reference value: 30.76 %); type: functional
A2058 [6] = assay: Induction of apoptosis in human A2058 cells assessed as early apoptotic cells at 1 uM measured after 48 hrs by Annexin V-FITC/propidium iodide staining based flow cytometry (reference value: 3.13 %); type: functional
A2058 [7] = assay: Induction of apoptosis in human A2058 cells assessed as necrotic cells at 0.2 uM measured after 48 hrs by Annexin V-FITC/propidium iodide staining based flow cytometry (reference value: 0.37 %); type: functional
CDK9/cyclin T1 = CDK9/cyclin T1 (Homo sapiens, UniProt P50750); assay: Inhibition of CDK9/cyclin T1 (unknown origin) using FAM-labeled peptide and ATP as substrate preincubated for 10 mins followed by substrate addition by mobility shift assay; type: protein-complex assay
CDK9/cyclin T1, sequence (O60563 whole entry): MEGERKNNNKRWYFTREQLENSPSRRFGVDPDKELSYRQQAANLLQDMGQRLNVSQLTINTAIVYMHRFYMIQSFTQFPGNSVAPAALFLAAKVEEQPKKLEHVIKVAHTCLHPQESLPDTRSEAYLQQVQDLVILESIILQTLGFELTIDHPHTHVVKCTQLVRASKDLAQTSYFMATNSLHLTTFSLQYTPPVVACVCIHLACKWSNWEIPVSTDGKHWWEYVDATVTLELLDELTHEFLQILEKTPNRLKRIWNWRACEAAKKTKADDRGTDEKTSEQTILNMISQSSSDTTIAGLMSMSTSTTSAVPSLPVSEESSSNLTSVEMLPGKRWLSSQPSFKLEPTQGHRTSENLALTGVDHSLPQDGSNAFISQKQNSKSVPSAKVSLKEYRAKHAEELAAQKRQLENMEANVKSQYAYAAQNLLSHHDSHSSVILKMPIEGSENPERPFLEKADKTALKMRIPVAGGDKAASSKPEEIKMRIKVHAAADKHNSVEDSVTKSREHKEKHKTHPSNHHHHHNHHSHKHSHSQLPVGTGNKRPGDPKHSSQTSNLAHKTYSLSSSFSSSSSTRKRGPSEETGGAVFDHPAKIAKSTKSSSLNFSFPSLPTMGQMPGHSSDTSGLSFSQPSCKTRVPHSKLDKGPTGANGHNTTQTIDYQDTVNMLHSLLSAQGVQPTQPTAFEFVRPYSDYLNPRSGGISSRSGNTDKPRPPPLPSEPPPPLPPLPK
CDK9/cyclin T1, sequence (P50750 whole entry): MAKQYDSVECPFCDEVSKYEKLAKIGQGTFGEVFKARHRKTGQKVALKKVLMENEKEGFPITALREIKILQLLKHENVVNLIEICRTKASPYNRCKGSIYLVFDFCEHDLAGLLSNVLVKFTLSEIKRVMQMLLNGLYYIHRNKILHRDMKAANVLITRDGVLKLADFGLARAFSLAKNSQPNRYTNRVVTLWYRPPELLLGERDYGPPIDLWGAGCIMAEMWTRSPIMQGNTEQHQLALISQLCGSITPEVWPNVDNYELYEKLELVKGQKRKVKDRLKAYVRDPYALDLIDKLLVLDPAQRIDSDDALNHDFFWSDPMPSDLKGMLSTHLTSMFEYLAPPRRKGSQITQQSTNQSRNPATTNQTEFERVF

A2058 [8] = assay: Induction of apoptosis in human A2058 cells assessed as necrotic cells at 0.4 uM measured after 48 hrs by Annexin V-FITC/propidium iodide staining based flow cytometry (reference value: 0.37 %); type: functional
[9] = biological target: Cyclin-dependent kinase 2 (Homo sapiens) (UniProt P24941); assay: Inhibition of CDK2 in human A2058 cells assessed as downregulation of Mcl-1 expression at 0.1875 to 1.5 uM after 24 hrs by immunoblot analysis; type: cell-based; conditions: dose 0.1875-1.5 µM
CDK6/cyclin D3 = CDK6/cyclin D3 (Homo sapiens, UniProt Q00534); assay: Inhibition of CDK6/cyclin D3 (unknown origin) using FAM-labeled peptide and ATP as substrate preincubated for 10 mins followed by substrate addition by mobility shift assay; type: protein-complex assay
CDK6/cyclin D3, sequence (P30281 whole entry): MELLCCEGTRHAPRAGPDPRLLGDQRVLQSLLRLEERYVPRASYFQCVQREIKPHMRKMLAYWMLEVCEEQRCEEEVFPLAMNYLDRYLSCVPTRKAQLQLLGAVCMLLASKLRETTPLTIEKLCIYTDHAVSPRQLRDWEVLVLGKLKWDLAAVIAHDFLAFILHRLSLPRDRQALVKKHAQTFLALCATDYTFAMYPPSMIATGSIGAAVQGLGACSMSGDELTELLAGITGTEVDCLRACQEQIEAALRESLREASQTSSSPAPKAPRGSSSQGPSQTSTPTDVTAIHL
CDK6/cyclin D3, sequence (Q00534 whole entry): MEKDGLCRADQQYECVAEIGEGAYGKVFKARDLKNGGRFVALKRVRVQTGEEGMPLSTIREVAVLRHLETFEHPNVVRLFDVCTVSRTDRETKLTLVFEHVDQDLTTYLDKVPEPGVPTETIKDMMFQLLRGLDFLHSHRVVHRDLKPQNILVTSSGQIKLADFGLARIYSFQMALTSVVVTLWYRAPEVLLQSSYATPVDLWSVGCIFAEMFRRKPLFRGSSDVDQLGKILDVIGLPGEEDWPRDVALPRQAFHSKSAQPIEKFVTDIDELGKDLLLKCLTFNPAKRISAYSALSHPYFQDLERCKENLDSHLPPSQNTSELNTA
Procedure, shortened: (§2)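 Mobility shift assay in 50 mM HEPES pH 7.5 with 0.0015% Brij-35. Kinase was added to serially diluted compound in 10% DMSO and held 10 min at room temperature. FAM-labeled peptide and ATP were then added and the mixture incubated at 28 °C for the specified time. Reactions were stopped with EDTA-containing buffer.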

A2058 [10] = assay: Induction of apoptosis in human A2058 cells assessed as upregulation of cleaved PARP level after 24 hrs by immunoblot analysis; type: functional, cell-based; conditions: dose 0.1875-1.5 µM
Procedure, shortened: (§3)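 A2058 cells treated with compound for 24 h and lysed. Lysates were run on 8% or 10% SDS-PAGE and transferred to nitrocellulose, then blocked in 5% milk/TBST for 60 min. Blots were probed overnight at 4 °C for cleaved caspase-3 or cleaved PARP, then with HRP secondary at 1:10,000 for 1 h. Detection was by ECL, with tubulin as loading control.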

[11] = biological target: Cyclin-dependent kinase 2 (Homo sapiens) (UniProt P24941); assay: Inhibition of CDK2 in human MV4-11 cells assessed as reduction in Rb phosphorylation at Ser780 at 0.375 to 6 uM by immunoblot analysis; type: cell-based; conditions: dose 0.375-6 µM, time lower […], time upper 48.0 hrs, TDE = time-dependent effect; procedure, shortened: as §1
A2058 [12] = assay: Induction of cell cycle arrest in human A2058 cells assessed as accumulation at G1 phase at 0.4 uM after 24 hrs by propidium iodide/RNase staining based flow cytometric analysis (reference value: 48.05 %); type: functional
CDK7/Cyclin H/MNAT1 = CDK7/Cyclin H/MNAT1 (Homo sapiens, UniProt P50613); assay: Inhibition of CDK7/cyclinH/MAT1 (unknown origin) using FAM-labeled peptide and ATP as substrate preincubated for 10 mins followed by substrate addition by mobility shift assay; type: protein-complex assay; procedure, shortened: as §2
CDK7/Cyclin H/MNAT1, sequence (P51946 whole entry): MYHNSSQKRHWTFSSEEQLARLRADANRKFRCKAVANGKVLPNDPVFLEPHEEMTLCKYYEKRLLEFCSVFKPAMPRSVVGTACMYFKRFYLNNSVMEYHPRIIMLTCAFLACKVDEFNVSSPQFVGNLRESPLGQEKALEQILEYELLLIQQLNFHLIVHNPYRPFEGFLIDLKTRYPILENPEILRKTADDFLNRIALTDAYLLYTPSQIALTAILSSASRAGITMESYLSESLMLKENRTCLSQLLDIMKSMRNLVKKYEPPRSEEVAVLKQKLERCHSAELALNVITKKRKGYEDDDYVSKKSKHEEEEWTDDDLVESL
CDK7/Cyclin H/MNAT1, sequence (P50613 whole entry): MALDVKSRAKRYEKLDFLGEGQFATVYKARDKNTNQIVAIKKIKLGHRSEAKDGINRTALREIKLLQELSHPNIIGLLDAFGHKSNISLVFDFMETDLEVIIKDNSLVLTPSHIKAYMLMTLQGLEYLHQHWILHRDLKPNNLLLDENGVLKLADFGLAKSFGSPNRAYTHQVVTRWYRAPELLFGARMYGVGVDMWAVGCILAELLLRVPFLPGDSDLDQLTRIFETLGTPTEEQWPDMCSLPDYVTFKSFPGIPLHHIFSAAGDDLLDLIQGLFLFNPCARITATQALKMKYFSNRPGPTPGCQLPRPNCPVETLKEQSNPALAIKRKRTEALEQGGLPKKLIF
CDK7/Cyclin H/MNAT1, sequence (P51948 whole entry, further chain): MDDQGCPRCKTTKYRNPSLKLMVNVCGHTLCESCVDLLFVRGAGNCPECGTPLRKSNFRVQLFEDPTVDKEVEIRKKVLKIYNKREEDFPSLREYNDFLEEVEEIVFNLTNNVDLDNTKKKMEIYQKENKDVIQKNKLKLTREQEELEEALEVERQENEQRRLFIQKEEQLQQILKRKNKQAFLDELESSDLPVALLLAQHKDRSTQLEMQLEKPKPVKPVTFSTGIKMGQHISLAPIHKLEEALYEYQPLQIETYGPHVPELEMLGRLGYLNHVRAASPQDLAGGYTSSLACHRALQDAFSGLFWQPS

MV4-11 = assay: Antiproliferative activity against human MV4-11 cells assessed as reduction in cell viability measured after 96 hrs by Celltiter-Glo luminescent assay; type: functional, cell-based; conditions: MV4-11, 96 h
Procedure, shortened: (§4)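 Cells in DMEM (A2058, MRC5) or RPMI 1640 (MV4-11), each with 10% fetal bovine serum and 1% penicillin/streptomycin. Cells were plated in 96-well plates and exposed to serially concentrated compound for 96 h, with DMSO as control. Viability was read by CellTiter-Glo luminescence and IC50 derived.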

A2058 [13] = assay: Induction of apoptosis in human A2058 cells assessed as viable cells at 0.4 uM measured after 48 hrs by Annexin V-FITC/propidium iodide staining based flow cytometry (reference value: 94.6 %); type: functional; conditions: read-out: Activity
A2058 [14] = assay: Induction of cell cycle arrest in human A2058 cells assessed as accumulation at S phase at 0.4 uM after 24 hrs by propidium iodide/RNase staining based flow cytometric analysis (reference value: 30.76 %); type: functional
CDK3/Cyclin E = CDK3/Cyclin E (Homo sapiens, UniProt Q00526); assay: Inhibition of CDK3/cyclin E1 (unknown origin) using FAM-labeled peptide and ATP as substrate preincubated for 10 mins followed by substrate addition by mobility shift assay; type: protein-complex assay; procedure, shortened: as §2
CDK3/Cyclin E, sequence (P24864 whole entry): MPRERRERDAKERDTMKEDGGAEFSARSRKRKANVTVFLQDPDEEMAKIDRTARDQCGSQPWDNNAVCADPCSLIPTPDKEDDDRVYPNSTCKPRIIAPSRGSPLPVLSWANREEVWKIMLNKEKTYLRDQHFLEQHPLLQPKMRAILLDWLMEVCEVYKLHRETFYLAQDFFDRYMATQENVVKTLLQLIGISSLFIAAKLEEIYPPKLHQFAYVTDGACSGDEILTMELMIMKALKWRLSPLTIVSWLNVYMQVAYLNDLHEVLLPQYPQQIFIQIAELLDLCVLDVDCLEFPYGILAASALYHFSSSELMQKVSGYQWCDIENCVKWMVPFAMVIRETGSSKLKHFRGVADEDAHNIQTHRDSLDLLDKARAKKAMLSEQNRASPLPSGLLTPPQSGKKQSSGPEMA
CDK3/Cyclin E, sequence (Q00526 whole entry): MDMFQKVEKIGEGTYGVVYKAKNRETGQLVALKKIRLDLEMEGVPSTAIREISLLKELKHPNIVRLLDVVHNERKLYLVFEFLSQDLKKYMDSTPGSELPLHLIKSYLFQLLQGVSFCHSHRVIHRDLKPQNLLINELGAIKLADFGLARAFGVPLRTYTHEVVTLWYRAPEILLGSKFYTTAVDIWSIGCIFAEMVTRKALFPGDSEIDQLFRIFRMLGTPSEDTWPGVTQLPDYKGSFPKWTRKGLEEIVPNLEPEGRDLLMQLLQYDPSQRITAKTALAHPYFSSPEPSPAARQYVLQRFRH

A2058 [15] = assay: Induction of apoptosis in human A2058 cells assessed as upregulation of cleaved caspase-3 level after 24 hrs by immunoblot analysis; type: functional, cell-based; conditions: dose 0.1875-1.5 µM; procedure, shortened: as §3
A2058 [16] = assay: Induction of apoptosis in human A2058 cells assessed as necrotic cells at 1 uM measured after 48 hrs by Annexin V-FITC/propidium iodide staining based flow cytometry (reference value: 0.37 %); type: functional
[17] = biological target: Cyclin-dependent kinase 1/cyclin B1 (Homo sapiens, UniProt P06493); type: protein-complex assay
Cyclin-dependent kinase 1/cyclin B1, sequence (P06493 whole entry): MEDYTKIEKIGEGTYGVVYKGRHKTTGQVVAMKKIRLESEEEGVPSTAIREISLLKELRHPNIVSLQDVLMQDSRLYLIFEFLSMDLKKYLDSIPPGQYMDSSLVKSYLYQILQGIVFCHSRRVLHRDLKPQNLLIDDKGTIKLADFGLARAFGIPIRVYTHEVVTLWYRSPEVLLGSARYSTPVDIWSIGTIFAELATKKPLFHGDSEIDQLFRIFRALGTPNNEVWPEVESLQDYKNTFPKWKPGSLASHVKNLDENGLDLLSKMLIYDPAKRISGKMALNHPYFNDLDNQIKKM
Cyclin-dependent kinase 1/cyclin B1, sequence (P14635 whole entry, further chain): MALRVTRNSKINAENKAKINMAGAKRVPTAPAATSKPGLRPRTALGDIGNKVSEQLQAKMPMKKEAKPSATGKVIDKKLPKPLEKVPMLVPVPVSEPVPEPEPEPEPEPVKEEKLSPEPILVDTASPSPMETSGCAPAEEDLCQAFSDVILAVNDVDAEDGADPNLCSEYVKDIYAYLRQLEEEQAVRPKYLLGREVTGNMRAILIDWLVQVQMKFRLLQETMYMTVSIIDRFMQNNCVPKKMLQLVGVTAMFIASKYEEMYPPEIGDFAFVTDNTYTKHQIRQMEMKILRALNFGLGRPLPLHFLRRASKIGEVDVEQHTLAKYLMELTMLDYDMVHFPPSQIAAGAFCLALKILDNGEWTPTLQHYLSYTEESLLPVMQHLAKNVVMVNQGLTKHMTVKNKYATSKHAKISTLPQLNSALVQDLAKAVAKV

[18] = Cytotoxicity against human LX2 cells assessed as inhibition of cell growth at 100 uM measured after 96 hrs by Celltiter-Glo luminescent assay; type: cell-based
Procedure, shortened: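 LX2 cells grown in DMEM with 10% fetal bovine serum and 1% penicillin/streptomycin, plated in 96-well plates. They were treated with compound at […] or DMSO control for 96 h. Viability was read by CellTiter-Glo luminescence and expressed as percent inhibition.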

A2058 [19] = assay: Antiproliferative activity against human A2058 cells assessed as reduction in cell viability measured after 96 hrs by Celltiter-Glo luminescent assay; type: functional, cell-based; conditions: A2058, 96 h; procedure, shortened: as §4
A2058 [20] = assay: Induction of apoptosis in human A2058 cells assessed as late apoptotic cells at 0.2 uM measured after 48 hrs by Annexin V-FITC/propidium iodide staining based flow cytometry (reference value: 1.85 %); type: functional

NC(=O)c1ccc(-c2ccc(F)c(C(=O)Nc3c[nH]nc3C(=O)Nc3ccc(F)cc3)c2F)cn1
Activity (A2058 [1]): 4.52%
viability at 0.2 µM (A2058 [2]): 87.3%
Activity (A2058 [3]): 14.6%
inhibition [4]: Dose-dependent effect
Activity (A2058 [5]): 41.35%
Activity (A2058 [6]): 40%
Activity (A2058 [7]): 3.41%
IC50 (CDK9/cyclin T1): 1120 nM
Activity (A2058 [8]): 8.32%
inhibition [9]: Active
IC50 (CDK6/cyclin D3): > 18000 nM
Activity (A2058 [10]): Dose-dependent effect
inhibition [11]: Tde
Activity (A2058 [12]): 48.05%
IC50 (CDK7/Cyclin H/MNAT1): > 18000 nM
IC50 (MV4-11): 252 nM
viability at 0.4 µM (A2058 [13]): 55.1%
Activity (A2058 [14]): 39.82%
IC50 (CDK3/Cyclin E): 113 nM
Activity (A2058 [15]): Dose-dependent effect
Activity (A2058 [16]): 7.66%
IC50 [17]: 1020 nM
inhibition at 96 h, 100 µM [18]: 32.5%
IC50 (A2058 [19]): 295 nM
Activity (A2058 [20]): 4.75%
